Laboratory results taken from ChEMBL document CHEMBL3352721, “Identification, optimization, and pharmacology of acylurea GHS-R1a inverse agonists” (J Med Chem, 2014).
Values belong to the compound of their own block, whether it stands above or below them. The source made the active and inactive calls. The calls are words filed in the database; no cut-off is given here.

Legend:
[1] = Ratio of drug level in homogenized brain to plasma in CD1 mouse at 2.7 mg/kg, po measured after 6 hrs by LC-MS/MS method; assay type: ADME, organism-based; set-up: dose 2.7 mg/kg, route oral; conditions: read-out: BPR
Method in brief: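 Brain homogenate and plasma drug levels were taken 6 h after oral dosing, and their ratio was reported. Plasma was assayed by LC/MS/MS after acetonitrile protein precipitation.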

[2] = Ratio of free drug level in homogenized brain to plasma in CD1 mouse measured 6 hrs after oral dosing by LC-MS/MS method; assay type: ADME
Method in brief: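 CD-1 mice dosed PO in 1% Pluronic F127. Drug was measured in homogenized brain and in plasma 6 h after dosing and expressed as a brain:plasma ratio. The free ratio used free fraction measured in mouse plasma and rat brain (brain slice or brain homogenate).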

[3] = Cmax in CD1 mouse at 2 mg/kg, po by LC-MS/MS method; assay type: ADME, organism-based; set-up: dose 2 mg/kg, route oral; conditions: in vivo
Method in brief: (§1)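 Oral gavage in male HW rats, beagle dogs or CD-1 mice, vehicle Pluronic F127 in water. EDTA plasma was collected over 24 h and quantified by LC/MS/MS after acetonitrile precipitation. Cmax and bioavailability were obtained by non-compartmental analysis against IV data.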

[4] = target: Growth hormone secretagogue receptor type 1 (Homo sapiens, UniProt Q92847); assay: Displacement of [125I]human ghrelin from human GHS-R1a expressed in HEK cell membranes after 60 mins by gamma counting method; set-up: species or system HEK293
Growth hormone secretagogue receptor type 1, sequence (Q92847 whole entry): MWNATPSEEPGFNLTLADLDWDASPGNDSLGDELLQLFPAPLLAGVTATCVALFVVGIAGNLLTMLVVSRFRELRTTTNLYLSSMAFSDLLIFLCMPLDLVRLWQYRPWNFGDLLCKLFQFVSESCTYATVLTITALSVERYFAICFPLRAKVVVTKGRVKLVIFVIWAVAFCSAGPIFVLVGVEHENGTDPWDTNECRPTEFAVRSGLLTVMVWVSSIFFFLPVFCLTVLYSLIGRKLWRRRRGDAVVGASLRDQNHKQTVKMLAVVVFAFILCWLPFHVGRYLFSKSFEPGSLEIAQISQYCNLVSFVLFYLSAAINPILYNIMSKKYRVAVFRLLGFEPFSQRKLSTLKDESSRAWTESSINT

[5] = Lipophilicity, logD of the compound; assay type: physicochemical; conditions: octanol/water
MDR1 [6] = assay: Apparent permeability in MDCK cells expressing MDR1 at 10 uM assessed as apical to basolateral side transport; assay type: ADME, cell-based, Canis lupus familiaris; conditions: dog
Method in brief: (§2)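 MDCK-MDR1 monolayers incubated with compound at 10 µM; permeability measured in both A→B and B→A directions, giving Papp A-B (x10^6 cm/s) and the efflux ratio.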

MDR1 [7] = assay: Efflux ratio in MDCK cells expressing MDR1 at 10 uM; assay type: ADME, cell-based, Canis lupus familiaris; conditions: dog; method in brief: as §2
[8] = Ratio of drug level in homogenized brain to plasma in Han-Wistar rat measured 1 hr after iv bolus then iv infusion by LC-MS/MS method; assay type: ADME, organism-based; conditions: read-out: BPR
Method in brief: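 Brain:plasma ratio in homogenized brain 1 h after IV bolus followed by IV infusion. The free ratio used free fractions measured in plasma and brain (brain slice method or brain homogenate).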

[9] = Volume of distribution at steady state in beagle dog at 2 mg/kg, iv; assay type: ADME, organism-based, Canis lupus familiaris; set-up: dose 2 mg/kg, route intravenous; conditions: in vivo, read-out: Vdss
Method in brief: (§3)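 Male HW rats, beagle dogs or CD-1 mice received an IV bolus in 5% DMSO/95% hydroxypropyl-β-cyclodextrin (30% w/v). EDTA plasma was sampled over 24 h and assayed by LC/MS/MS after acetonitrile protein precipitation. CL and Vss were obtained by non-compartmental analysis.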

[10] = Cmax in Han-Wistar rat at 2 mg/kg, po by LC-MS/MS method; assay type: ADME, organism-based; set-up: dose 2 mg/kg, route oral; conditions: in vivo; method in brief: as §1
[11] = Oral bioavailability in CD1 mouse at 1.3 mg/kg; assay type: ADME, organism-based; conditions: in vivo; method in brief: as §1
[12] = Unbound fraction in beagle dog plasma; assay type: ADME, cell-free, Canis lupus familiaris
Mus musculus [13] = assay: Reduction in free feeding level in po dosed C57Bl6j mouse free feeding model measured during 0 to 2 hrs; assay type: functional, organism-based
Method in brief: (§4)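 Male mice (C57Bl6j, GHSr1-/- or wild-type littermates) were acclimatized 3 weeks to reversed light-dark, then individually housed 7 days and grouped (n=10-12) by baseline intake and body weight. Suspensions in 1% Pluronic F127 or vehicle were gavaged at 10 mL/kg about 1 h before dark onset. Pre-weighed food was reweighed at 2, 4, 6 and 24 h.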

[14] = target: Growth hormone secretagogue receptor type 1 (Rattus norvegicus) (UniProt O08725); assay: Displacement of [125I]human ghrelin from rat GHS-R1a expressed in HEK cell membranes after 60 mins by gamma counting method; conditions: hek293
Growth hormone secretagogue receptor type 1 (Rattus norvegicus), sequence (O08725 whole entry, looked up): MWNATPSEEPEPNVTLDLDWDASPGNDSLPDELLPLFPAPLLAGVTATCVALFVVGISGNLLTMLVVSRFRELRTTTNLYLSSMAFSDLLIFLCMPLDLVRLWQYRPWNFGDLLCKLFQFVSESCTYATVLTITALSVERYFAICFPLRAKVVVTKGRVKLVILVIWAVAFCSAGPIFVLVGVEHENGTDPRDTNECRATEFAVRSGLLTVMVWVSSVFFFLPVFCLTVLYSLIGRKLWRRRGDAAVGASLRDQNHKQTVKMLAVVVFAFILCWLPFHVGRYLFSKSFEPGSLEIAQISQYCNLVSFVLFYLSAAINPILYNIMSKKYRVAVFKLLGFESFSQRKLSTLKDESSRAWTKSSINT

[15] = Volume of distribution at steady state in Han-Wistar rat at 2 mg/kg, iv; assay type: ADME, organism-based; set-up: dose 2 mg/kg, route intravenous; conditions: in vivo, read-out: Vdss; method in brief: as §3
[16] = Oral bioavailability in Han-Wistar rat at 2 mg/kg; assay type: ADME, organism-based; conditions: Han-Wistar, in vivo; method in brief: as §1
[17] = Cmax in Han-Wistar rat at 2 mg/kg, po; assay type: ADME, organism-based; set-up: dose 2 mg/kg, route oral; conditions: in vivo; method in brief: as §1
[18] = Unbound fraction in Han-Wistar rat plasma; assay type: ADME, cell-free
Mus musculus [19] = assay: Reduction in free feeding level in po dosed C57Bl6j mouse free feeding model measured over 24 hrs period; assay type: functional, organism-based; method in brief: as §4
[20] = Clearance in Han-Wistar rat at 2 mg/kg, iv; assay type: ADME, organism-based; set-up: dose 2 mg/kg, route intravenous; conditions: in vivo; method in brief: as §3
[21] = Displacement of [125I]human ghrelin from mouse GHS-R1a expressed in HEK cell membranes after 60 mins by gamma counting method; conditions: hek293
Method in brief: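 HEK cell membranes stably overexpressing mouse or rat GHS-R1a (4 µg/well) incubated 60 min at rt with 20 pM [125I]human ghrelin and competing compound. Buffer: 50 mM Tris-HCl, 5 mM MgCl2, 0.01% BSA, pH 7.4, plus 10 µM methyl arachidonyl fluorophosphonate. Stopped by filtration over PEI-soaked GF/C filters with ice-cold washes, then gamma counting. IC50 is the mean of ≥2 independent determinations.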

[22] = Cmax in beagle dog at 2 mg/kg, po; assay type: ADME, organism-based, Canis lupus familiaris; set-up: dose 2 mg/kg, route oral; conditions: in vivo; method in brief: as §1
[23] = Clearance in beagle dog at 2 mg/kg, iv; assay type: ADME, organism-based, Canis lupus familiaris; set-up: dose 2 mg/kg, route intravenous; conditions: in vivo; method in brief: as §3
[24] = Cmax in CD1 mouse at 1.3 mg/kg, po; assay type: ADME, organism-based; set-up: dose 1.3 mg/kg, route oral; conditions: in vivo; method in brief: as §1
Mus musculus [25] = assay: Reduction in free feeding level in po dosed C57Bl6j mouse free feeding model measured during 2 to 6 hrs; assay type: functional, organism-based; method in brief: as §4
[26] = Volume of distribution at steady state in CD1 mouse at 2 mg/kg, iv; assay type: ADME, organism-based; set-up: dose 2 mg/kg, route intravenous; conditions: in vivo, read-out: Vdss; method in brief: as §3
[27] = Oral bioavailability in beagle dog at 2 mg/kg; assay type: ADME, organism-based, Canis lupus familiaris; conditions: in vivo; method in brief: as §1
[28] = Clearance in CD1 mouse at 2 mg/kg, iv; assay type: ADME, organism-based; set-up: dose 2 mg/kg, route intravenous; conditions: in vivo; method in brief: as §3
[29] = Unbound fraction in CD1 mouse plasma; assay type: ADME, cell-free

- Kp at 6 h [1]: 0.15
- Kp uu at 6 h [2]: 0.072
- Cmax [3]: 3000 nM
- IC50 [4]: 7.2 nM
- logD [5]: 2.8
- Papp A→B at 10 µM (MDR1 [6]): 5.1 ×10⁻⁶ cm/s
- efflux ratio at 10 µM (MDR1 [7]): 1.2
SMILES: CN1CCC(S(=O)(=O)c2ccc3nc(NC(=O)NC(=O)c4cc5c(cc4Cl)CCN5C)sc3c2)CC1

- Kp at 1 h [8]: < 0.03
- Vd [9]: 0.3 L/kg
- Cmax [10]: 1200 nM
- bioavailability [11]: 50%
- fraction unbound [12]: 0.0078
- IC50 [14]: 3.4 nM
- Vd [15]: 0.9 L/kg
- bioavailability [16]: 30%
- Cmax [17]: 580 nM
- fraction unbound [18]: 0.0035
- clearance [20]: 2.6 mL/min/kg
- IC50 [21]: 1.1 nM
- Cmax [22]: 11 µM
- clearance [23]: 0.69 mL/min/kg
- logD [5]: 1.7
- Papp A→B at 10 µM (MDR1 [6]): 0.53 ×10⁻⁶ cm/s
- Cmax [24]: 1300 nM
- Vd [26]: 0.8 L/kg
- bioavailability [27]: 87%
- clearance [28]: 2.9 mL/min/kg
- fraction unbound [29]: 0.006
SMILES: CN1CCN(CCCS(=O)(=O)c2ccc3nc(NC(=O)NC(=O)c4cc(N5CCOCC5)ccc4Cl)sc3c2)CC1
- Activity (Mus musculus [13]): Active
- Activity (Mus musculus [19]): inactive
- Activity (Mus musculus [25]): inactive
